T cruzi inh = blocks replication of Trypanosoma cruzi; T. cruzi beta-gal in NIH3T3, luminescence, 90 h; inhibition, % (test concentration not listed); 300,000 tested, 1.4% active; AID 1885;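 active means mean inhibition across valid replicates above about 55%, limit read from the data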;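 further: signal also drops with host cell toxicity which is not excluded here; 0% = plate median of DMSO wells and 100% = zero luminescence signal; higher percent means less beta-gal luminescence so fewer parasites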
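Material: NIH/3T3 host cells with β-galactosidase reporter T. cruzi; Input: 5,000 host fibroblasts per well; Medium: DMEM, 2% fetal bovine serum; Compound: 50 nL DMSO compound solution per well; Schedule: 3 h host attachment, then at least 90 h co-culture; Detection: luminescent β-galactosidase signal after 60 min lysis.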
HIF activator = HIF pathway transcriptional activation; U2OS HRE-luciferase reporter, luminescence; normalized: DMSO 0%, desferrioxamine 100%; activation, % at 7.5 µM (by protocol); 300,000 tested, 0.32% active; AID 1910;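 active means mean activation of at least 10% of the iron chelator positive control signal, with at least half of replicates also reaching 10%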
V-ATPase pHluor = alters yeast V-ATPase proton transport. S. cerevisiae, pHLuorin cytosolic pH fluorescence. response, % at 10 µM. 350,000 tested, 0.37% active. AID 504577; in the data active means response mostly above about 7.3%, no sharp cut-off; inactive means mostly below about 5.4%; further: actives read high
AI-2 QS mod = modulators of Vibrio harveyi AI-2 quorum sensing system; Vibrio harveyi JMH597 AI-2 luminescence/OD600 ratio, 9 h; hits give low values; strain lacks LuxN and CqsS sensors; 0 = neutral-control median; activity change, % at 7.5 µM; 300,000 tested, 0.4% active; AID 2094; in the data active means activity change below about -75%, passing the limit was not always enough;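 further: luminescence divided by OD600 gain over 9 h not by final OD600 alone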
CR mimetic SO = caloric restriction mimetics inhibiting age-related superoxide in yeast. S. cerevisiae aged cells, superoxide DHE fluorescence; hits give low values. superoxide response (% of plate mean), % at 10 µM. 330,000 tested, 0.18% active. AID 2690;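 active means superoxide response under a set limit, about three screen SD below normal, cut at about 65% in these data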;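 further: yeast aged for seven days with compound at 30 °C before DHE staining; 100% = average MFI of all compound-treated wells on the plate with controls excluded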
CendR NRP1 mod = modulators of CendR peptide binding to human neuropilin-1; O14786; FAM-RPARPAR peptide binding to NRP-1, fluorescence polarization; inhibition, % at 25 µM; 360,000 tested, 0.85% active; AID 602438;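 active means inhibition or corrected inhibition above about 18%, plus a signal ratio from 0.5 to 1.5, limit read from the data, passing the limit was not always enough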
Active calls of the source: *; nt = not tested or not shown. An excerpt weighted towards active compounds, which were near 3% of everything screened.

SMILES	T cruzi inh	HIF activator	V-ATPase pHluor	AI-2 QS mod	CR mimetic SO	CendR NRP1 mod
CCn1c(=O)n(CC(=O)N(C)Cc2ccccc2)c(=O)c2ccccc21	13.5	0.1	-4.0	32.2	98.0	-2.5
Cc1ccsc1C(=O)Nc1nnc(-c2ccco2)o1	32.9	0.7	-3.1	-127.2*	107.9	-22.9
CN1C(=O)CC2(C)C1=CCc1scnc12 (stereo unspecified)	nt	nt	nt	nt	nt	18.8*
Cc1ccc(Cl)cc1NC(=S)N(Cc1cccnc1)Cc1ccccc1Cl	72.1*	-0.1	-3.2	5.2	90.3	-6.2
Cc1ccc2c(c1)NCC(C(=O)NC1CCCCC1)O2 (stereo unspecified)	2.7	0.0	-3.5	42.7	71.5	4.4
CCOC(=O)c1c(C)[nH]c(C(=O)OCc2ccccc2F)c1C	38.5	10.6*	-0.1	18.2	96.1	2.0
O=C(C1CCCO1)N1CCN(C(=S)Nc2ccc(Cl)cc2Cl)CC1 (stereo unspecified)	-22.9	0.0	16.6*	18.3	105.7	-5.2
CC(C)C1=C2CCCCC2NC(=O)N1 (stereo unspecified)	-2.7	-0.2	2.0	16.7	95.1	28.2*
C1CCCN(c2nc3nonc3nc2N2CCCCCC2)CC1	5.4	-0.1	-0.1	22.4	99.6	-1.9
O=C(CSc1nc2c(c(C(F)(F)F)n1)CCc1ccccc1-2)NCc1ccco1	18.9	-0.1	2.7	13.7	98.9	3.3
CC(=O)N(Cc1cccnc1)c1cccc(-c2nc3ccccc3s2)c1	59.4*	0.0	-2.3	8.2	114.5	-6.3
Cc1ccc(N(Cc2cc3ccccc3[nH]c2=O)S(=O)(=O)c2ccccc2)cc1	-8.3	-0.1	2.5	31.9	100.0	-5.6
COc1ccc(S(=O)(=O)Nc2ccccc2C(=O)NC2CC2)cc1NC(C)=O	nt	nt	5.0	nt	91.6	27.7*
Cc1ccc(NC(=O)Nc2cccs2)nc1	-9.9	5.1	-1.0	11.4	97.1	25.0*
CCCCSc1nsc(NC(C)=O)n1	46.5	2.5	2.5	31.4	99.7	-11.4
c1ccc(CCn2nnnc2C(c2cccnc2)N2CCN(c3ccccc3)CC2)cc1 (stereo unspecified)	73.8*	0.0	1.6	14.3	94.2	-9.6
NC(=O)C1(N2CCCCC2)CCN(C(=S)NCCc2ccccc2)CC1	-0.3	0.6	-0.4	7.0	107.1	-3.6
COc1cc(C)c(S(=O)(=O)N2CCN(C)CC2)cc1C	-7.2	0.1	-4.1	-10.7	113.8	7.4
CCOC(=O)c1cnc(-n2nc(C)cc2C)nc1NCc1ccccc1	61.6*	0.3	11.2	22.9	100.7	1.0
COc1ccc(NS(=O)(=O)c2cc(NC(=O)CNC(=O)c3ccc(C)s3)ccc2Cl)cc1	-6.5	-0.8	-0.3	41.1	108.7	-8.3
CCN(CC)CCn1nc2c3c(cccc3c1=O)-c1ccccc1-2	57.9*	29.2*	0.4	22.2	116.2	1.8
Cc1cc(C)n(-c2nnc(NCc3ccc(Cl)cc3)nn2)n1	7.3	-0.2	0.7	3.3	80.3	30.0*
COc1ccc(CNc2ccc(Cl)cc2)cc1Cn1ccnc1	58.5*	0.6	-3.4	2.5	90.8	-0.7
CC(C)(C)CNC(=O)C1(C)CCN1C(=O)Cc1ccc(C(C)(C)C)cc1 (stereo unspecified)	nt	nt	nt	nt	nt	33.2*
CCN(CC(=O)Nc1ccc(NC(C)=O)cc1)C(=O)CCCOc1cccc(C)c1	-12.8	1.2	1.9	31.4	109.0	1.7
SMILES	T cruzi inh	HIF activator	V-ATPase pHluor	AI-2 QS mod	CR mimetic SO	CendR NRP1 mod
Cc1ccc(SCC(=O)Nc2cccnc2)cc1	-6.0	0.4	3.3	9.2	90.3	6.6
NC(N)=N/N=C/c1cccc([N+](=O)[O-])c1O	34.1	-0.1	nt	35.6	121.8	5.6
COC(=O)[C@]1(CC(C)C)N[C@H](c2ccc(-c3ccc(OC)cc3)cc2)[C@@H]2C(=O)N(C)C(=O)[C@@H]21	-12.0	0.2	-0.9	16.6	90.2	-2.3
O=C(O)c1cc(N/C(=N\S(=O)(=O)c2ccc(F)cc2)c2ccccc2)ccc1O	nt	nt	2.9	nt	nt	7.6
O=C(NCCOc1ccccc1)C1Nc2ccc(OC(F)(F)F)cc2C2C=CCC12 (stereo unspecified)	14.6	-0.9	16.8*	10.6	104.0	0.5
CCC(=O)Nc1ccc(S(=O)(=O)NC[C@H]2O[C@@H](n3cnc4c(=O)[nH]c(N)nc43)[C@H](O)[C@@H]2O)cc1	nt	nt	nt	nt	nt	2.2
CC1CC(C)C[N+](=C2C=C(N3CCCC3)CC(C)(C)C2)C1 (stereo unspecified)	58.6*	-1.1	-2.7	3.3	nt	2.4
COC(=O)Cn1c(=O)cnc2ccccc21	-8.3	-0.2	1.7	15.4	106.8	-2.2
CCc1ccc(S(=O)(=O)/N=C2\C=C(Nc3cccc(C(=O)O)c3)C(=O)c3ccccc32)cc1	-1.7	2.4	-0.8	29.0	128.9	40.7*
CCOC(=O)CN1C(=N)N(c2nc(NC(C)C)nc(NC(C)C)n2)CC1=O	2.1	11.5*	-0.1	12.7	104.7	-3.3
COc1ccccc1N1CCN(C(=O)c2ccc(-c3ccccc3)cc2)CC1	6.2	-1.8	4.5	-14.1	82.2	10.0
COC(=O)COc1ccc(S(=O)(=O)Nc2ccccc2C(=O)OC)cc1	8.7	-0.3	-1.9	26.7	97.9	-1.1
CC(C)CN(C(=O)c1cc([N+](=O)[O-])cc([N+](=O)[O-])c1)C1CCS(=O)(=O)C1 (stereo unspecified)	56.7*	3.2	-3.9	3.0	99.1	4.0
Cc1cc(=O)oc2cc(OCC(=O)NCCCN3CCCC3=O)c(Cl)cc12	-11.3	0.3	6.4	-6.5	86.2	9.5
COc1ccc(C(=O)N/N=C(\C)Cn2cnc([N+](=O)[O-])n2)cc1	55.9*	1.4	-2.7	8.2	100.6	0.8
CC(Oc1ccc(Br)cc1)C(=O)Nc1nc(-c2ccccn2)cs1 (stereo unspecified)	68.7*	1.1	-1.0	-60.1	90.3	-5.9
CC12CCC3C(CCC4CC(O)CCC43C)C1CC(=O)C2 (stereo unspecified)	nt	nt	nt	nt	nt	-4.5
O=C(Nc1ccccc1-c1nnc(SCc2ccc(Cl)cc2)o1)c1ccccc1	71.2*	-0.6	-3.0	19.1	104.9	-30.7
Cc1ccc(NC2=CC(=O)C(=O)c3ccccc32)cc1	-7.4	-7.2	2.7	12.1	103.3	2.7

High-throughput results: PubChem, several laboratories
